The values below come from ChEMBL document CHEMBL1275337, “Biflavonoids from Torreya nucifera displaying SARS-CoV 3CL(pro) inhibition” (Bioorg Med Chem, 2010).

In test [1] the target is Replicase polyprotein 1ab (Severe acute respiratory syndrome-related coronavirus) (UniProt P0C6X7). The experiment in a line: Inhibition of SARS coronavirus 3C-like protease at 200 uM after 60 mins by FRET assay.
Test [2] has as its target T1, Replicase polyprotein 1ab (Severe acute respiratory syndrome-related coronavirus, UniProt P0C6X7). Kind of test: Inhibition of SARS coronavirus 3C-like protease after 60 mins by FRET assay.
For test [3], the target named is T1, Replicase polyprotein 1ab. Kind of test: Non-competitive inhibition of SARS coronavirus 3C-like protease by Dixon plot analysis. The essentials: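 Inhibition mode comes from FRET protease rates at substrate concentrations of 2.5, 5.0 and 10.0 µM across several inhibitor concentrations. Ki is taken from Dixon (1/V versus [I]) and Lineweaver-Burk plots; type is assigned from Vmax versus inhibitor concentration. Triplicate experiments.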

pIC50, pKi: −log10 of the molar value.

What is called inhibition is how much of the control response was suppressed. Lower therefore signals a weak effect. In general, pIC50 refers to the IC50 on a negative log10 scale, so that one unit is a factor of ten. Low readings indicate a large IC50, high ones a small IC50. On to `CC(C)c1cc2c(cc1O)[C@@]1(C)CCC[C@@](C)(CO)[C@@H]1CC2` [18-HYDROXYFERRUGINOL], for which, in test [1], the inhibition turned out to be 45.8%. Besides, the pIC50 in test [2] is 3.66.

Broadly, the pKi is the negative decadic logarithm of the Ki, by convention in mol/L. `COc1ccc(-c2cc(=O)c3c(O)cc(O)c(-c4cc(-c5cc(=O)c6c(O)cc(OC)cc6o5)ccc4OC)c3o2)cc1` [SCIADOPITISIN] gave a pIC50 in test [2] of 4.42. In test [3], this compound showed a pKi of 4.45.

`CC(C)c1cc2c(cc1O)[C@@]1(C)CCC[C@@](C)(C=O)[C@@H]1CC2` [18-OXOFERRUGINOL] showed an inhibition in test [1] of 70.5%. The compound further had a pIC50 in test [2] of 3.79.

For the compound `COc1ccc(-c2cc(=O)c3c(O)cc(O)cc3o2)cc1-c1c(O)cc(O)c2c(=O)cc(-c3ccc(O)cc3)oc12` [BILOBETIN], in test [2], the negative logarithm of the IC50 (pIC50) is 4.14. The negative logarithm of the Ki (pKi) in test [3] was 4.09.

`C=C1CC[C@H]2[C@](C)(CO)CCC[C@]2(C)[C@H]1CC/C(C)=C\CO` [KAYADIOL] had an inhibition in test [1] of 75.2%. Also, the pIC50 in test [2] is 3.86.

As for `CC(C)c1cc2c(cc1O)[C@@]1(C)CCCC(C)(C)[C@@H]1CC2` [FERRUGINOL], in test [1], the inhibition worked out at 92.7%. The compound further had a pIC50 in test [2] of 4.30.

In the case of `O=c1cc(-c2ccc(O)c(-c3c(O)cc(O)c4c(=O)cc(-c5ccc(O)cc5)oc34)c2)oc2cc(O)cc(O)c12` [AMENTOFLAVONE], the pKi in test [3] was 4.86.

`COC(=O)[C@]1(C)CCC[C@]2(C)c3ccc(C(C)C)cc3CC[C@@H]12` [METHYL DEHYDROABIETATE] displayed an inhibition in test [1] of 46.7%. Also, in test [2], the pIC50 is 3.68.

In the case of `C=C[C@@]1(C)CC[C@H]2C(=CC[C@@H]3[C@]2(C)CCC[C@@]3(C)C(=O)O)C1` [ISOPIMARIC ACID], in test [1], the inhibition stood at 28.9%. This compound gave a pIC50 in test [2] of 3.55.

Regarding `COc1cc(O)c2c(=O)cc(-c3ccc(OC)c(-c4c(O)cc(O)c5c(=O)cc(-c6ccc(O)cc6)oc45)c3)oc2c1` [GINKGETIN], the pIC50 in test [2] is 4.49. In test [3], this compound gave a pKi of 4.52.

On to `CC(=O)Oc1cc2c(cc1C(C)C)CC[C@H]1[C@](C)(CO)CCC[C@]21C`, for which the inhibition in test [1] is 78.6%. For the same compound, the pIC50 in test [2] is 3.89.

Take `O=c1cc(-c2ccc(O)cc2)oc2cc(O)cc(O)c12` [APIGENIN]: the inhibition in test [1] turned out to be 40%. The pIC50 in test [2] is 3.55.

Compound `CC(C)C1=CC2=CC[C@@H]3[C@](C)(CCC[C@@]3(C)C(=O)O)[C@H]2CC1` [ABIETIC ACID] showed an inhibition in test [1] of 58%. The compound also showed a pIC50 in test [2] of 3.72.

In turn, `CC(C)c1cc2c(cc1O)[C@@]1(C)CC[C@H](O)C(C)(C)[C@@H]1CC2` [HINOKIOL] yielded an inhibition in test [1] of 39.1%. The pIC50 in test [2] is 3.63.

In the case of `O=c1cc(-c2ccc(O)c(O)c2)oc2cc(O)cc(O)c12` [LUTEOLIN], the pIC50 in test [2] was 4.70.
